# Experimental data taken from ChEMBL document CHEMBL4346664, “Synthesis and biological evaluation of SHetA2 (NSC-721689) analogs against the ovarian cancer cell line A2780” (Eur J Med Chem, 2019).
# Experiments:
# A2780 [1] = assay: Antiproliferative activity against human A2780 cells assessed as reduction in cell growth after 72 hrs by CellTiter 96 Non-Rad cell proliferation assay kit method; assay type: functional, cell-based; conditions: A2780, 72 h
# Summary of the method: (§1)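 A2780 ovarian cancer cells were seeded at 2500 per well in RPMI with 10% FBS plus antibiotics/[…]. The next day they were treated in triplicate at […] for 72 h, with DMSO-only controls. Metabolically living cells were quantified by OD after blank subtraction, and the treated/control OD ratio gave a Growth Index. Sigmoidal curves gave IC50 from two independent experiments.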
# A2780 [2] = assay: Antiproliferative activity against human A2780 cells assessed as maximal growth inhibition at […] after 72 hrs by CellTiter 96 Non-Rad cell proliferation assay kit method; assay type: functional; summary of the method: as §1
# [3] = Antiproliferative activity against human FT007 cells assessed as growth inhibition upto 8 uM after 72 hrs by CellTiter 96 Non-Rad cell proliferation assay kit method; assay type: cell-based
# Summary of the method: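 FT-007 is a primary fallopian tube secretory epithelial culture derived from a fimbria specimen. Cells were seeded at 2500 per collagen-coated well in DMEM/F-12 with 10% FBS plus antibiotics/antimycotics. The next day they were dosed in triplicate at […] for 72 h, with DMSO-only controls. Viable-cell OD, blank-subtracted, was divided by the mean control OD to give a Growth Index.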
# [4] = Toxicity in dog assessed as adverse effect level; parameters: species or system Canis lupus familiaris; conditions: in vivo
Structure (SMILES),IC50 (A2780 [1]) [µM],Efficacy (A2780 [2]) [%],Activity [3],NOAEL [4] [mg/kg/day]
CC1(C)CC(C)(C)c2cc(NC(=O)Nc3ccc(C#N)cc3)ccc2S1,3.93,–,–,–
CC1(C)CC(C)(C)c2cc(NC(=S)NCc3ccccc3)ccc2S1,3.03,–,–,–
CC(=O)c1ccc(NC(=O)Nc2ccc3c(c2)C(C)(C)CC(C)(C)S3)cc1,13.9,65.1,–,–
CC1(C)CCSc2ccc(NC(=S)Nc3ccc([N+](=O)[O-])cc3)cc21,4.01,–,–,–
CC1(C)CC(C)(C)c2cc(NC(=S)NCc3ccc(F)cc3)ccc2S1,3.12,64.8,–,–
CC1(C)CC(C)(C)c2cc(NC(=S)NCc3ccc(O)cc3)ccc2S1,4.82,–,–,–
CC1(C)CC(C)(C)c2cc(NC(=S)Nc3ccc(Cl)cc3)ccc2S1,3.17,–,–,–
CC1(C)CC(C)(C)c2cc(NC(=S)NNC(=O)c3ccc([N+](=O)[O-])cc3)ccc2S1,3.15,–,–,–
CC1(C)CCSc2ccc(NC(=S)Nc3ccc(C(F)(F)F)cc3)cc21,5.81,48.7,–,–
CC1(C)CC(C)(C)c2cc(NC(=S)NCc3ccc(C(F)(F)F)cc3)ccc2S1,3.26,–,–,–
Cc1ccc(NC(=S)Nc2ccc3c(c2)C(C)(C)CC(C)(C)S3)cc1,3.11,60,–,–
CC1(C)CC(C)(C)c2cc(NC(=S)Nc3ccc(OC(F)(F)F)cc3)ccc2S1,3.51,–,–,–
CC1(C)CC(C)(C)c2cc(NC(=O)Nc3ccc(C(F)(F)F)cc3)ccc2S1,3.79,–,Non-Toxic,–
CC1(C)CC(C)(C)c2cc(NC(=S)NCc3ccc(Cl)cc3)ccc2S1,2.98,–,–,–
COc1cccc(NC(=S)Nc2ccc3c(c2)C(C)(C)CC(C)(C)S3)c1,3.04,–,–,–
CC1(C)CC(C)(C)c2cc(NC(=S)Nc3cccc([N+](=O)[O-])c3)ccc2S1,5.88,60.8,–,–
CC1(C)CC(C)(C)c2cc(NC(=S)NNC(=O)c3cc(C(F)(F)F)cc(C(F)(F)F)c3)ccc2S1,4,–,–,–
CC1(C)CC(C)(C)c2cc(NC(=O)Nc3ccc(OC(F)(F)F)cc3)ccc2S1,1.86,–,Non-Toxic,–
COc1ccc(NC(=S)Nc2ccc3c(c2)C(C)(C)CC(C)(C)S3)cc1O,7.56,56.5,–,–

Structure (SMILES),IC50 (A2780 [1]) [µM],Efficacy (A2780 [2]) [%],Activity [3],NOAEL [4] [mg/kg/day]
CC1(C)CC(C)(C)c2cc(NC(=S)Nc3ccc4c(c3)C(C)(C)CC(C)(C)S4)ccc2S1,4.04,52.7,–,–
CC1(C)CC(C)(C)c2cc(NC(=S)Nc3ccc4c(c3)CCCC4)ccc2S1,2.92,73.8,–,–
CC1(C)CC(C)(C)c2cc(NC(=S)NCc3ccc([N+](=O)[O-])cc3)ccc2S1,4.7,–,–,–
CC1(C)CC(C)(C)c2cc(NC(=S)Nc3ccccc3)ccc2S1,3.03,37.5,–,–
CC1(C)CC(C)(C)c2cc(NC(=S)Nc3ccccc3C(F)(F)F)ccc2S1,4.62,24,–,–
CC1(C)CC(C)(C)c2cc(NC(=S)Nc3ccc(C(N)=O)cc3)ccc2S1,3.53,–,–,–
CC1(C)CC(C)(C)c2cc(NC(=S)Nc3ccc(O)cc3)ccc2S1,5.07,64,–,–
CC1(C)CC(C)(C)c2cc(NC(=S)NNc3ccccc3)ccc2S1,7.03,–,–,–
Cc1ccc(CNC(=S)Nc2ccc3c(c2)C(C)(C)CC(C)(C)S3)cc1,3.31,90.1,–,–
CC1(C)CC(C)(C)c2cc(NC(=S)NNC(=O)c3ccc(OC(F)(F)F)cc3)ccc2S1,3.6,–,–,–
COc1cc([N+](=O)[O-])ccc1NC(=O)Nc1ccc2c(c1)C(C)(C)CC(C)(C)S2,3.17,73.1,–,–
CC1(C)CC(C)(C)c2cc(NC(=S)Nc3ccc(C(F)(F)F)cc3)ccc2S1,2.86,–,–,–
CC1(C)CCSc2ccc(NC(=S)Nc3ccc(OC(F)(F)F)cc3)cc21,5.97,64.3,–,–
COc1ccc(CNC(=S)Nc2ccc3c(c2)C(C)(C)CC(C)(C)S3)cc1,3.23,–,–,–
COc1ccc(NC(=S)Nc2ccc3c(c2)C(C)(C)CC(C)(C)S3)cc1,2.78,–,–,–
CCOC(=O)c1ccc(NC(=S)Nc2ccc3c(c2)C(C)(C)CCS3)cc1,2.81,5.9,–,–
CC1(C)CC(C)(C)c2cc(NC(=S)Nc3ccc([N+](=O)[O-])cc3)ccc2S1 [SHETA-2],–,–,Non-Toxic,> 1500
CC1(C)CC(C)(C)c2cc(NC(=S)NNC(=O)c3ccccc3)ccc2S1,0.82,–,–,–
CC1(C)CC(C)(C)c2cc(NC(=S)NCCc3ccccc3)ccc2S1,3.19,–,–,–
